Assays:
U2OS = experiment: Multiplex assay against U2OS; type: toxicity, cell-based; settings: human
Method in brief: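 Cells stained live at seeding with Hoechst33342, BioTracker Green Microtubule Cytoskeleton Dye, MitoTracker Red and Annexin V Alexa Fluor 680 were imaged on a CQ1 microscope at 37°C and 5% CO2 after compound addition. Their classification by CellPathfinder machine-learning gating ran from Hoechst high-intensity objects versus normal cells, to healthy, pyknosed or fragmented nuclei among normal cells, to mitotic or apoptotic among pyknosed cells. Tubulin, mitochondrial-mass and membrane-permeability phenotypes are per cents of healthy-nucleus cells.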

Fibroblast = experiment: Incucyte cell viability with human fibroblast; type: toxicity, cell-based; settings: 10 µM, compound concentration 10 uM; also: filed as whole numbers so only -1 and 0 and 1 occur
[1] = 12 h, 1 µM, compound concentration 1 uM, replicate 1
[2] = 12 h, 1 µM, compound concentration 1 uM, replicate 2
[3] = 12 h, 10 µM, compound concentration 10 uM, replicate 1
[4] = 12 h, 10 µM, compound concentration 10 uM, replicate 2
[5] = 24 h, 1 µM, compound concentration 1 uM, replicate 1
[6] = 24 h, 1 µM, compound concentration 1 uM, replicate 2
[7] = 24 h, 10 µM, compound concentration 10 uM, replicate 1
[8] = 24 h, 10 µM, compound concentration 10 uM, replicate 2
[9] = 48 h, 1 µM, compound concentration 1 uM, replicate 1
[10] = 48 h, 1 µM, compound concentration 1 uM, replicate 2
[11] = 48 h, 10 µM, compound concentration 10 uM, replicate 1
[12] = 48 h, 10 µM, compound concentration 10 uM, replicate 2

Structure (SMILES): O=C(O)c1ccc2cc(-c3ccc(O)c(C45CC6CC(CC(C6)C4)C5)c3)ccc2c1 [O-DEMETHYLATED ADAPALENE]
- Population Apoptotic (%) (U2OS; [1]): 50%
- Population Fragmented Nuclei (%) (U2OS; [1]): 21%
- Population Healthy Nuclei (%) (U2OS; [1]): 66%
- Population Hoechst High Intensity Objects (%) (U2OS; [1]): 11%
- Population Membrane Permeable-Phenotype (%) (U2OS; [1]): 13%
- Population Mitochondria Different-Phenotype (%) (U2OS; [1]): 12%
- Population Mitotic Cells (%) (U2OS; [1]): 50%
- Population Normal (%) (U2OS; [1]): 88%
- Population Pyknosed Nuclei (%) (U2OS; [1]): 11%
- Population Tubulin-Different-Phenotype (%) (U2OS; [1]): 15%
- Total Cell Count (U2OS; [1]): 98
- Population Apoptotic (%) (U2OS; [2]): 100%
- Population Fragmented Nuclei (%) (U2OS; [2]): 8%
- Population Healthy Nuclei (%) (U2OS; [2]): 87%
- Population Hoechst High Intensity Objects (%) (U2OS; [2]): 9%
- Population Membrane Permeable-Phenotype (%) (U2OS; [2]): 6%
- Population Mitochondria Different-Phenotype (%) (U2OS; [2]): 16%
- Population Mitotic Cells (%) (U2OS; [2]): 0%
- Population Normal (%) (U2OS; [2]): 90%
- Population Pyknosed Nuclei (%) (U2OS; [2]): 3%
- Population Tubulin-Different-Phenotype (%) (U2OS; [2]): 16%
- Total Cell Count (U2OS; [2]): 62
- Population Apoptotic (%) (U2OS; [3]): 66%
- Population Fragmented Nuclei (%) (U2OS; [3]): 9%
- Population Healthy Nuclei (%) (U2OS; [3]): 85%
- Population Hoechst High Intensity Objects (%) (U2OS; [3]): 6%
- Population Membrane Permeable-Phenotype (%) (U2OS; [3]): 4%
- Population Mitochondria Different-Phenotype (%) (U2OS; [3]): 15%
- Population Mitotic Cells (%) (U2OS; [3]): 33%
- Population Normal (%) (U2OS; [3]): 93%
- Population Pyknosed Nuclei (%) (U2OS; [3]): 4%
- Population Tubulin-Different-Phenotype (%) (U2OS; [3]): 11%
- Total Cell Count (U2OS; [3]): 205
- Population Apoptotic (%) (U2OS; [4]): 100%
- Population Fragmented Nuclei (%) (U2OS; [4]): 11%
- Population Healthy Nuclei (%) (U2OS; [4]): 87%
- Population Hoechst High Intensity Objects (%) (U2OS; [4]): 2%
- Population Membrane Permeable-Phenotype (%) (U2OS; [4]): 1%
- Population Mitochondria Different-Phenotype (%) (U2OS; [4]): 16%
- Population Mitotic Cells (%) (U2OS; [4]): 0%
- Population Normal (%) (U2OS; [4]): 97%
- Population Pyknosed Nuclei (%) (U2OS; [4]): 1%
- Population Tubulin-Different-Phenotype (%) (U2OS; [4]): 25%
- Total Cell Count (U2OS; [4]): 83
- Population Apoptotic (%) (U2OS; [5]): 30%
- Population Fragmented Nuclei (%) (U2OS; [5]): 15%
- Population Healthy Nuclei (%) (U2OS; [5]): 73%
- Population Hoechst High Intensity Objects (%) (U2OS; [5]): 11%
- Population Membrane Permeable-Phenotype (%) (U2OS; [5]): 10%
- Population Mitochondria Different-Phenotype (%) (U2OS; [5]): 13%
- Population Mitotic Cells (%) (U2OS; [5]): 70%
- Population Normal (%) (U2OS; [5]): 89%
- Population Pyknosed Nuclei (%) (U2OS; [5]): 11%
- Population Tubulin-Different-Phenotype (%) (U2OS; [5]): 10%
- Total Cell Count (U2OS; [5]): 100
- Population Apoptotic (%) (U2OS; [6]): 100%
- Population Fragmented Nuclei (%) (U2OS; [6]): 7%
- Population Healthy Nuclei (%) (U2OS; [6]): 89%
- Population Hoechst High Intensity Objects (%) (U2OS; [6]): 6%
- Population Membrane Permeable-Phenotype (%) (U2OS; [6]): 6%
- Population Mitochondria Different-Phenotype (%) (U2OS; [6]): 30%
- Population Mitotic Cells (%) (U2OS; [6]): 0%
- Population Normal (%) (U2OS; [6]): 93%
- Population Pyknosed Nuclei (%) (U2OS; [6]): 3%
- Population Tubulin-Different-Phenotype (%) (U2OS; [6]): 18%
- Total Cell Count (U2OS; [6]): 60
- Population Apoptotic (%) (U2OS; [7]): 64%
- Population Fragmented Nuclei (%) (U2OS; [7]): 15%
- Population Healthy Nuclei (%) (U2OS; [7]): 77%
- Population Hoechst High Intensity Objects (%) (U2OS; [7]): 5%
- Population Membrane Permeable-Phenotype (%) (U2OS; [7]): 4%
- Population Mitochondria Different-Phenotype (%) (U2OS; [7]): 20%
- Population Mitotic Cells (%) (U2OS; [7]): 35%
- Population Normal (%) (U2OS; [7]): 94%
- Population Pyknosed Nuclei (%) (U2OS; [7]): 7%
- Population Tubulin-Different-Phenotype (%) (U2OS; [7]): 14%
- Total Cell Count (U2OS; [7]): 206
- Population Apoptotic (%) (U2OS; [8]): 0%
- Population Fragmented Nuclei (%) (U2OS; [8]): 14%
- Population Healthy Nuclei (%) (U2OS; [8]): 81%
- Population Hoechst High Intensity Objects (%) (U2OS; [8]): 7%
- Population Membrane Permeable-Phenotype (%) (U2OS; [8]): 7%
- Population Mitochondria Different-Phenotype (%) (U2OS; [8]): 26%
- Population Mitotic Cells (%) (U2OS; [8]): 100%
- Population Normal (%) (U2OS; [8]): 92%
- Population Pyknosed Nuclei (%) (U2OS; [8]): 3%
- Population Tubulin-Different-Phenotype (%) (U2OS; [8]): 28%
- Total Cell Count (U2OS; [8]): 83
- Population Apoptotic (%) (U2OS; [9]): 50%
- Population Fragmented Nuclei (%) (U2OS; [9]): 16%
- Population Healthy Nuclei (%) (U2OS; [9]): 75%
- Population Hoechst High Intensity Objects (%) (U2OS; [9]): 7%
- Population Membrane Permeable-Phenotype (%) (U2OS; [9]): 7%
- Population Mitochondria Different-Phenotype (%) (U2OS; [9]): 31%
- Population Mitotic Cells (%) (U2OS; [9]): 50%
- Population Normal (%) (U2OS; [9]): 92%
- Population Pyknosed Nuclei (%) (U2OS; [9]): 7%
- Population Tubulin-Different-Phenotype (%) (U2OS; [9]): 13%
- Total Cell Count (U2OS; [9]): 117
- Population Apoptotic (%) (U2OS; [10]): 71%
- Population Fragmented Nuclei (%) (U2OS; [10]): 9%
- Population Healthy Nuclei (%) (U2OS; [10]): 80%
- Population Hoechst High Intensity Objects (%) (U2OS; [10]): 2%
- Population Membrane Permeable-Phenotype (%) (U2OS; [10]): 10%
- Population Mitochondria Different-Phenotype (%) (U2OS; [10]): 42%
- Population Mitotic Cells (%) (U2OS; [10]): 28%
- Population Normal (%) (U2OS; [10]): 97%
- Population Pyknosed Nuclei (%) (U2OS; [10]): 9%
- Population Tubulin-Different-Phenotype (%) (U2OS; [10]): 21%
- Total Cell Count (U2OS; [10]): 73
- Population Apoptotic (%) (U2OS; [11]): 72%
- Population Fragmented Nuclei (%) (U2OS; [11]): 33%
- Population Healthy Nuclei (%) (U2OS; [11]): 47%
- Population Hoechst High Intensity Objects (%) (U2OS; [11]): 9%
- Population Membrane Permeable-Phenotype (%) (U2OS; [11]): 0%
- Population Mitochondria Different-Phenotype (%) (U2OS; [11]): 34%
- Population Mitotic Cells (%) (U2OS; [11]): 27%
- Population Normal (%) (U2OS; [11]): 90%
- Population Pyknosed Nuclei (%) (U2OS; [11]): 19%
- Population Tubulin-Different-Phenotype (%) (U2OS; [11]): 7%
- Total Cell Count (U2OS; [11]): 213
- Population Apoptotic (%) (U2OS; [12]): 90%
- Population Fragmented Nuclei (%) (U2OS; [12]): 14%
- Population Healthy Nuclei (%) (U2OS; [12]): 70%
- Population Membrane Permeable-Phenotype (%) (U2OS; [12]): 20%
- Population Mitochondria Different-Phenotype (%) (U2OS; [12]): 54%
- Population Mitotic Cells (%) (U2OS; [12]): 9%
- Population Pyknosed Nuclei (%) (U2OS; [12]): 14%
- Population Tubulin-Different-Phenotype (%) (U2OS; [12]): 45%
- Total Cell Count (U2OS; [12]): 83
- Growth Rate (Fibroblast; 0 h, replicate number 1, timepoint 0 hours): 0
- Growth Rate (Fibroblast; 6 h, replicate number 1, timepoint 6 hours): 0
- Growth Rate (Fibroblast; 12 h, replicate number 1, timepoint 12 hours): 0
- Growth Rate (Fibroblast; 12 h, replicate number 2, timepoint 12 hours): 1
- Growth Rate (Fibroblast; 18 h, replicate number 1, timepoint 18 hours): 0
- Growth Rate (Fibroblast; 24 h, replicate number 1, timepoint 24 hours): 0
